Paper PMC5651187 (Cellular signalling, 2017)
Residue numbers refer to the chain shown, from its start.

How the values were obtained:
[1] = target: Vav1 C1 5X (E9M/E10S/T11P/T24L/Y26K); conditions: ref [17], cited from earlier work
[2] = target: T1, Vav3 C1 2X (T24L/Y26K) (Homo sapiens, UniProt Q9UKW4, T537L/Y539K); assay: [3H]PDBu binding, polyethylene glycol precipitation assay
T1 sequence (Q9UKW4 513-562 T537L/Y539K): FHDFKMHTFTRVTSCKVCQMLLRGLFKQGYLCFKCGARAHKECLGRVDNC
Method in brief: (§1)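 GST-fused C1 domain, cloned into pGEX-5x-1 and expressed in BL21 cells. Cultures grown in LB at 37°C to OD 0.5, induced with 0.5 mM IPTG, then grown 4 h at 37°C. Cells lysed with bacterial extraction reagent; protein purified and eluted on a GST spin column. Kd for [3H]PDBu determined by polyethylene glycol precipitation. Values are mean ± SEM of three experiments.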

[3] = system: C1 domain of PKCδ with the corresponding residues in the Vav1 C1 domain; conditions: five amino acids replaced; ref [17]; cited from earlier work
[4] = target: Vav1 C1 3X (E9M/E10S/T11P); conditions: ref [17], cited from earlier work
[5] = target: T2, Vav3 C1 3X (T9M/R10S/V11P) (Homo sapiens, UniProt Q9UKW4, R523S/T522M/V524P); assay: [3H]PDBu binding, polyethylene glycol precipitation assay
T2 sequence (Q9UKW4 513-562 T522M/R523S/V524P): T1 sequence (Q9UKW4 513-562 T537L/Y539K) with T10M, R11S, V12P, L25T, K27Y
Method in brief: as §1, with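 “two replicates.” for “three experiments.”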

[6] = target: T3, Vav3 C1 5X (T9M/R10S/V11P/T24L/Y26K) (Homo sapiens, UniProt Q9UKW4, R523S/T522M/T537L/V524P/Y539K); assay: [3H]PDBu binding, polyethylene glycol precipitation assay
T3 sequence (Q9UKW4 513-562 T522M/R523S/V524P/T537L/Y539K): T1 sequence (Q9UKW4 513-562 T537L/Y539K) with T10M, R11S, V12P
Method in brief: as §1

[7] = target: T4, Vav2 C1 5X (D9M/K10S/T11P/T24L/Y26K) (Homo sapiens, UniProt P52735, D532M/K533S/T534P/T547L/Y549K); assay: as above
T4 sequence (P52735 523-572 D532M/K533S/T534P/T547L/Y549K): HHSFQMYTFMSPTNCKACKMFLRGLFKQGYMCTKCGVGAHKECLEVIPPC
Method in brief: as §1

[8] = target: Vav1 C1 WT; conditions: GST-tagged C1 domain; NA, no activity; ref [17]; cited from earlier work
[9] = target: Vav1 C1 2X (T24L/Y26K); conditions: GST-tagged C1 domain; NA, no activity; ref [17]; cited from earlier work
[10] = target: T5, full length Vav3 wild-type in LNCaP cells (Homo sapiens, UniProt Q9UKW4); assay: Membrane translocation of GFP-tagged protein, confocal microscopy; assay type: cell-based; conditions: 10 μM PMA
T5 sequence (Q9UKW4 1-847): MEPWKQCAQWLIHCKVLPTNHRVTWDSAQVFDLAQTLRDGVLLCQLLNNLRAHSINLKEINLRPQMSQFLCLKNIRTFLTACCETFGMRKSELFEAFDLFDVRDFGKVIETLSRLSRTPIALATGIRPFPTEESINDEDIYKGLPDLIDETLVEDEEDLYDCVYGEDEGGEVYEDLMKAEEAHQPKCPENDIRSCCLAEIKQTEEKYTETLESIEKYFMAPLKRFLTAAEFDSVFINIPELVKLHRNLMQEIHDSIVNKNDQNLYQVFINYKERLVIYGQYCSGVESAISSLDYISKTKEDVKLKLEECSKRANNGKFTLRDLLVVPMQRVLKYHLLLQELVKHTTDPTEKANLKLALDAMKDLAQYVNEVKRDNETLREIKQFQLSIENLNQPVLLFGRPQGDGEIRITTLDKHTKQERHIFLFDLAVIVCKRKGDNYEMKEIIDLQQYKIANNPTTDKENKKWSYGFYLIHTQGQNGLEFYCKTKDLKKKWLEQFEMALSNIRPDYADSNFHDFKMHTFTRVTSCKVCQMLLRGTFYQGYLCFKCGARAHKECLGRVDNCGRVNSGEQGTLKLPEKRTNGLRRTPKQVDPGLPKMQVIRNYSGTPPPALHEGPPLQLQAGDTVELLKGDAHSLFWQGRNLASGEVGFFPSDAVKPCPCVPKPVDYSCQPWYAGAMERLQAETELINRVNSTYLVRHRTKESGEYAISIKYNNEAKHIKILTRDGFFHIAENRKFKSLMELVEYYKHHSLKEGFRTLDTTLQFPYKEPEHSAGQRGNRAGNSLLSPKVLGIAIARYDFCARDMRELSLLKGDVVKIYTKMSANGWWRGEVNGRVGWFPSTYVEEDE
Method in brief: (§2)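 LNCaP cells (passage 3–20) grown in RPMI 1640 with 10% FBS and 2 mM L-glutamine at 37°C, transfected with GFP constructs at 75% confluency; PMA added 24 h later. Confocal imaging with 488 nm excitation and 535–553 nm emission. Membrane/cytoplasm mean-intensity ratio from 3 membrane and 3 cytoplasm regions (~5 μm²) at 0, 5, 10, 30, 45 min (120 min where indicated). Mean ± SEM, ≥3 cells in each of ≥3 independent experiments; Student's t-test.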

[11] = target: T6, Vav3 5X in LNCaP cells (Homo sapiens, UniProt Q9UKW4, R523S/T522M/T537L/V524P/Y539K); assay: as above; assay type: cell-based; conditions: 10 μM PMA
T6 sequence (Q9UKW4 1-847 T522M/R523S/V524P/T537L/Y539K): T5 sequence (Q9UKW4 1-847) with T522M, R523S, V524P, T537L, Y539K
Method in brief: as §2

[12] = target: T7, Vav3 CaWT in LNCaP cells (Homo sapiens, UniProt Q9UKW4); assay: as above; assay type: cell-based; conditions: 10 μM PMA
T7 sequence (Q9UKW4 177-847 limits assumed): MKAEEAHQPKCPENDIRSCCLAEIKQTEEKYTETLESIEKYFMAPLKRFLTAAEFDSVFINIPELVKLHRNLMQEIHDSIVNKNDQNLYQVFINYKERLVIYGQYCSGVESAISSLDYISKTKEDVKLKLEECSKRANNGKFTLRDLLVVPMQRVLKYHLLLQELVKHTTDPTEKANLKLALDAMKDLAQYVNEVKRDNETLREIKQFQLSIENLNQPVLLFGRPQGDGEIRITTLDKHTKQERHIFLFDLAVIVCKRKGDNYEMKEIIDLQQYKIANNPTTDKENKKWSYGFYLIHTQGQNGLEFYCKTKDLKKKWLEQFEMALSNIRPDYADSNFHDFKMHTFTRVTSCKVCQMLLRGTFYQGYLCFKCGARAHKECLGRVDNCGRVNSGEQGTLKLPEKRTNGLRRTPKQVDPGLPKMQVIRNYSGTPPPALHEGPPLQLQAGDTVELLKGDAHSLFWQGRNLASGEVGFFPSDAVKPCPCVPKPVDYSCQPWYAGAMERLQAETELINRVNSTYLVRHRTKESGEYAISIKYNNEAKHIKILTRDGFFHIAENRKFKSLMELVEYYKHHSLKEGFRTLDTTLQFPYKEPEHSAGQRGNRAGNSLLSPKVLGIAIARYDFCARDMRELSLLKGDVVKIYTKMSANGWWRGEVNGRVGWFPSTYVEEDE
Method in brief: as §2

[13] = GST-tagged C1 domain, mean ± SEM of triplicate experiments

SMILES | Kd ([1]; GST-tagged C1 domain) [nM] | Relative to PKCδ C1b [1] [×] | Relative to PKCδ C1b [2] [×] | Kd [2, 13] [nM] | PDBu binding affinity [3] | Kd ([4]; GST-tagged C1 domain) [µM] | Relative to PKCδ C1b [4] | Relative to PKCδ C1b [5] [×] | Kd ([5]; GST-tagged C1 domain, mean ± SEM, only 2 replicates) [nM] | Relative to PKCδ C1b [6] [×] | Kd [6, 13] [nM] | Relative to PKCδ C1b [7] [×] | Kd [7, 13] [nM] | Kd [8] | Kd [9] | membrane translocation in response to phorbol ester [10] | membrane translocation in response to phorbol ester [11] | membrane translocation in response to phorbol ester [12]
CCCC(=O)O[C@@H]1[C@@H](C)[C@@]2(O)[C@@H](C=C(CO)C[C@]3(O)C(=O)C(C)=C[C@@H]23)[C@@H]2C(C)(C)[C@]12OC(=O)CCC [PDBu, Phorbol 12,13-dibutyrate] | 1.05 ± 0.14 | 5.4 | 938 | 188 ± 35 | abolished detectable PDBu binding affinity | 7.33 ± 0.49 | 38,000 × | 4380 | 840 ± 120 | 23.5 | 4.7 ± 0.8 | 3370 | 650.7 ± 2.6 | no detectable binding | did not restore phorbol ester binding |  |  | 
CCCCCCCCCCCCCC(=O)O[C@@H]1[C@@H](C)[C@@]2(O)[C@@H](C=C(CO)C[C@]3(O)C(=O)C(C)=C[C@@H]23)[C@@H]2C(C)(C)[C@]12OC(C)=O [PMA, phorbol 12-myristate 13-acetate] |  |  |  |  |  |  |  |  |  |  |  |  |  |  |  | neither the wild-type Vav3 nor the Vav3 CaWT translocated | became visible after 10 min but became more evident after 2 h | neither the wild-type Vav3 nor the Vav3 CaWT translocated
